Experimental data reported in ChEMBL document CHEMBL4033712, “Synthesis and biological evaluation of new C-12(α/β)-(N-) sulfamoyl-phenylamino-14-deoxy-andrographolide derivatives as potent anti-cancer agents” (Bioorg Med Chem Lett, 2017).

What was measured:
Format in all cases: functional
[1] = test system: UACC-257; test: Growth inhibition of human UACC257 cells incubated for 48 hrs by sulforhodamine B assay; settings: UACC-257, 48 h
Outline: (§1)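 NCI 60 human tumour cell line panel, five-dose study at 0.01, 0.1, 1, 10 and 100 µM, 48 h incubation. Sulforhodamine B protein-binding dye end point. GI50 (50% decrease in net cell growth), TGI (total growth inhibition) and LC50 (net 50% loss of initial cells) read from log concentration versus % growth inhibition curves.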

[2] = test system: T47D; test: Growth inhibition of human T47D cells incubated for 48 hrs by sulforhodamine B assay; outline: as §1
[3] = test system: IGROV-1; test: Growth inhibition of human IGROV1 cells incubated for 48 hrs by sulforhodamine B assay; settings: IGROV-1, 48 h
Outline: (§2)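 NCI-60 five-dose screen at 0.01, 0.1, 1, 10 and 100 µM, 48 h incubation, sulforhodamine B end point. GI50 (50% decrease in net growth), TGI (total growth inhibition) and LC50 (net 50% loss of initial cells) taken from log concentration versus % growth inhibition curves.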

[4] = test system: NCI/ADR-RES; test: Growth inhibition of human NCI/ADR-RES cells incubated for 48 hrs by sulforhodamine B assay; outline: as §2
[5] = test system: NCI-H322M; test: Growth inhibition of human NCI-H322M cells incubated for 48 hrs by sulforhodamine B assay; outline: as §2
[6] = test system: SK-MEL-2; test: Growth inhibition of human SK-MEL-2 cells incubated for 48 hrs by sulforhodamine B assay; settings: SK-MEL-2, 48 h; outline: as §1
[7] = test system: NCI-H226; test: Growth inhibition of human NCI-H226 cells incubated for 48 hrs by sulforhodamine B assay; settings: NCI-H226, 48 h; outline: as §2
[8] = test system: SF-295; test: Growth inhibition of human SF295 cells incubated for 48 hrs by sulforhodamine B assay; settings: SF-295, 48 h; outline: as §1
[9] = test system: HOP-92; test: Growth inhibition of human HOP92 cells incubated for 48 hrs by sulforhodamine B assay; settings: HOP-92, 48 h; outline: as §2
[10] = test system: SF-539; test: Anticancer activity against human SF539 cells assessed as cell growth at 10 uM after 48 hrs by sulforhodamine B assay relative to control; settings: SF-539, 48 h, read-out: Activity
Outline: (§3)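 Single-dose NCI-60 panel screen: compound added at 10 µM and the culture incubated 48 h. The end point was read by protein staining with sulforhodamine B. The value is percent growth of treated cells relative to untreated control cells, reported as a mean graph across the panel.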

[11] = test system: SNB-19; test: Anticancer activity against human SNB19 cells assessed as cell growth at 10 uM after 48 hrs by sulforhodamine B assay relative to control; settings: SNB-19, 48 h, read-out: Activity; outline: as §3
[12] = test system: SN12C; test: Growth inhibition of human SN12C cells incubated for 48 hrs by sulforhodamine B assay; outline: as §1
[13] = test system: DU-145; test: Growth inhibition of human DU145 cells incubated for 48 hrs by sulforhodamine B assay; settings: DU-145, 48 h; outline: as §2
[14] = test system: NCI-H460; test: Growth inhibition of human NCI-H460 cells incubated for 48 hrs by sulforhodamine B assay; settings: NCI-H460, 48 h; outline: as §2
[15] = test system: TK-10; test: Growth inhibition of human TK10 cells incubated for 48 hrs by sulforhodamine B assay; settings: TK-10, 48 h; outline: as §1
[16] = test system: MDA-MB-231; test: Growth inhibition of human MDA-MB-231 cells incubated for 48 hrs by sulforhodamine B assay; settings: MDA-MB-231, 48 h; outline: as §2
[17] = test system: A549; test: Growth inhibition of human A549/ATCC cells incubated for 48 hrs by sulforhodamine B assay; settings: A549, 48 h; outline: as §2
[18] = test system: HCC 2998; test: Growth inhibition of human HCC2998 cells incubated for 48 hrs by sulforhodamine B assay; settings: HCC 2998, 48 h; outline: as §2
[19] = test system: LOX IMVI; test: Growth inhibition of human LOXIMVI cells incubated for 48 hrs by sulforhodamine B assay; outline: as §2
[20] = test system: Hs-578T; test: Growth inhibition of human Hs 578T cells incubated for 48 hrs by sulforhodamine B assay; outline: as §2
[21] = test system: NCI-H522; test: Growth inhibition of human NCI-H522 cells incubated for 48 hrs by sulforhodamine B assay; settings: NCI-H522, 48 h; outline: as §2
[22] = test system: SNB-19; test: Growth inhibition of human SNB19 cells incubated for 48 hrs by sulforhodamine B assay; settings: SNB-19, 48 h; outline: as §1
[23] = test system: SK-OV-3; test: Growth inhibition of human SKOV3 cells incubated for 48 hrs by sulforhodamine B assay; settings: SK-OV-3, 48 h; outline: as §1
[24] = test system: OVCAR-8; test: Growth inhibition of human OVCAR8 cells incubated for 48 hrs by sulforhodamine B assay; settings: OVCAR-8, 48 h; outline: as §2
[25] = test system: HCT-15; test: Growth inhibition of human HCT15 cells incubated for 48 hrs by sulforhodamine B assay; settings: HCT-15, 48 h; outline: as §2
[26] = test system: OVCAR-4; test: Growth inhibition of human OVCAR4 cells incubated for 48 hrs by sulforhodamine B assay; settings: OVCAR-4, 48 h; outline: as §2
[27] = test system: MDA-MB-468; test: Growth inhibition of human MDA-MB-468 cells incubated for 48 hrs by sulforhodamine B assay; settings: MDA-MB-468, 48 h; outline: as §2
[28] = test system: A498; test: Growth inhibition of human A498 cells incubated for 48 hrs by sulforhodamine B assay; settings: A498, 48 h; outline: as §2
[29] = read-out: LC50 (the source's name)

C=C1CC[C@@H]2[C@](C)(COC(C)=O)[C@H](OC(C)=O)CC[C@@]2(C)[C@H]1CC(Nc1ccc(S(=O)(=O)Nc2nccc(C)n2)cc1)C1=CCOC1=O (stereo not given in full)
GI50 [1]: 4.8 µM | TGI [1]: 16.4 µM | CC50 [1, 29]: 42.8 µM | GI50 [2]: 2770 nM | TGI [2]: 8.33 µM | CC50 [2, 29]: > 100 µM | GI50 [3]: 3.62 µM | TGI [3]: 13.6 µM | CC50 [3, 29]: 45.5 µM | GI50 [4]: 2940 nM | LC50 (concentration giving net 50% loss of initial cells) [4]: > 100 µM | TGI [4]: 13.5 µM | GI50 [5]: 11.3 µM | TGI [5]: 23.9 µM | CC50 [5, 29]: 50.7 µM | GI50 [6]: 6.01 µM | TGI [6]: 20 µM | CC50 [6, 29]: 52.1 µM | GI50 [7]: 2330 nM | TGI [7]: 5.91 µM | CC50 [7, 29]: > 100 µM | GI50 [8]: 12.4 µM | TGI [8]: 25.6 µM | CC50 [8, 29]: 52.9 µM | GI50 [9]: 6.24 µM | TGI [9]: 18.9 µM | CC50 [9, 29]: 44.5 µM | growth at 10 µM [10]: -62.7% | growth at 10 µM [11]: 53.6% | GI50 [12]: 2640 nM | TGI [12]: 6.17 µM | CC50 [12, 29]: 81.2 µM | GI50 [13]: 3.36 µM | TGI [13]: 11.8 µM | CC50 [13, 29]: 34.9 µM | GI50 [14]: 4.88 µM | TGI [14]: 18.3 µM | CC50 [14, 29]: 53.9 µM | GI50 [15]: 4.94 µM | TGI [15]: 15.8 µM | CC50 [15, 29]: 40.4 µM | GI50 [16]: 3.62 µM | LC50 (concentration giving net 50% loss of initial cells) [16]: 40.5 µM | TGI [16]: 10.2 µM | GI50 [17]: 8.19 µM | TGI [17]: 21.9 µM | CC50 [17, 29]: 52.2 µM | GI50 [18]: 4.98 µM | TGI [18]: 17.9 µM | CC50 [18, 29]: 48.1 µM | GI50 [19]: 1530 nM | TGI [19]: 3.24 µM | CC50 [19, 29]: 6.89 µM | GI50 [20]: 6.65 µM | LC50 [20]: > 100 µM | TGI [20]: 43 µM | GI50 [21]: 1260 nM | TGI [21]: 3.1 µM | CC50 [21, 29]: 7.62 µM | GI50 [22]: 6.3 µM | TGI [22]: 20.7 µM | CC50 [22, 29]: 52.7 µM | GI50 [23]: 12.7 µM | TGI [23]: 25.3 µM | CC50 [23, 29]: 50.3 µM | GI50 [24]: 2610 nM | TGI [24]: 8.56 µM | CC50 [24, 29]: 47.6 µM | GI50 [25]: 1790 nM | TGI [25]: 4.24 µM | CC50 [25, 29]: 10.2 µM | GI50 [26]: 4.37 µM | LC50 [26]: 41.4 µM | TGI [26]: 15.8 µM | GI50 [27]: 1990 nM | TGI [27]: 4.3 µM | CC50 [27, 29]: 9.3 µM | GI50 [28]: 14.8 µM | LC50 (concentration giving net 50% loss of initial cells) [28]: 54.4 µM | TGI [28]: 28.4 µM
